In ChEMBL document CHEMBL5303300, “EUbOPEN Chemogenomics Library - Multiplex” (2023):
Several values for one entry are separate records, joined by “and”; a condition that tells them apart may be missing. Equal values may be shown once.

How the values were obtained:
Type in all cases: toxicity, cell-based
Fibroblast = test: Multiplex assay against human fibroblast; conditions: number of replicates 2
How it was run: (§1)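 Live cells were stained at seeding with Hoechst33342, BioTracker Green Microtubule Cytoskeleton Dye, MitoTracker Red and Annexin V Alexa Fluor 680, then imaged on a CQ1 microscope at 37°C and 5% CO2 after compound addition. CellPathfinder machine-learning gating split cells into Hoechst high-intensity objects or normal cells. Normal cells were split into healthy, pyknosed or fragmented nuclei, and pyknosed cells into mitotic or apoptotic. Tubulin, mitochondrial-mass and membrane-permeability phenotypes are per cents of healthy-nucleus cells.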

HEK-293T = test: Multiplex assay against HEK293T; conditions: human, number of replicates 2; how it was run: as §1
U2OS = test: Multiplex assay against U2OS; conditions: human, number of replicates 2; how it was run: as §1
[1] = 12 h, 1 µM, compound concentration 1 uM
[2] = 12 h, 10 µM, compound concentration 10 uM
[3] = 24 h, 1 µM, compound concentration 1 uM
[4] = 24 h, 10 µM, compound concentration 10 uM
[5] = 48 h, 1 µM, compound concentration 1 uM
[6] = 48 h, 10 µM, compound concentration 10 uM

Cn1c(Nc2c(Cl)cccc2Cl)nc2ccc3nc[nH]c(=O)c3c21
Population Apoptotic (%) (Fibroblast; [1]): 43% and 47%
Population Fragmented Nuclei (%) (Fibroblast; [1]): 10% and 5%
Population Healthy Nuclei (%) (Fibroblast; [1]): 56% and 67%
Population Hoechst High Intensity Objects (%) (Fibroblast; [1]): 0%
Population Membrane Permeable-Phenotype (%) (Fibroblast; [1]): 10% and 6%
Population Mitochondria Different-Phenotype (%) (Fibroblast; [1]): 1% and 2%
Population Mitotic Cells (%) (Fibroblast; [1]): 56% and 52%
Population Normal (%) (Fibroblast; [1]): 100%
Population Pyknosed Nuclei (%) (Fibroblast; [1]): 32% and 26%
Population Tubulin-Different-Phenotype (%) (Fibroblast; [1]): 11% and 14%
Total Cell Count (Fibroblast; [1]): 169 and 189
Population Apoptotic (%) (Fibroblast; [2]): 40% and 37%
Population Fragmented Nuclei (%) (Fibroblast; [2]): 8% and 17%
Population Healthy Nuclei (%) (Fibroblast; [2]): 62% and 69%
Population Hoechst High Intensity Objects (%) (Fibroblast; [2]): 0%
Population Membrane Permeable-Phenotype (%) (Fibroblast; [2]): 10% and 5%
Population Mitochondria Different-Phenotype (%) (Fibroblast; [2]): 4% and 3%
Population Mitotic Cells (%) (Fibroblast; [2]): 59% and 62%
Population Normal (%) (Fibroblast; [2]): 100%
Population Pyknosed Nuclei (%) (Fibroblast; [2]): 28% and 12%
Population Tubulin-Different-Phenotype (%) (Fibroblast; [2]): 18% and 23%
Total Cell Count (Fibroblast; [2]): 156 and 195
Population Apoptotic (%) (Fibroblast; [3]): 53% and 47%
Population Fragmented Nuclei (%) (Fibroblast; [3]): 8% and 10%
Population Healthy Nuclei (%) (Fibroblast; [3]): 54% and 57%
Population Hoechst High Intensity Objects (%) (Fibroblast; [3]): 0%
Population Membrane Permeable-Phenotype (%) (Fibroblast; [3]): 12% and 11%
Population Mitochondria Different-Phenotype (%) (Fibroblast; [3]): 1% and 3%
Population Mitotic Cells (%) (Fibroblast; [3]): 46% and 52%
Population Normal (%) (Fibroblast; [3]): 100%
Population Pyknosed Nuclei (%) (Fibroblast; [3]): 36% and 32%
Population Tubulin-Different-Phenotype (%) (Fibroblast; [3]): 10% and 18%
Total Cell Count (Fibroblast; [3]): 152 and 202
Population Apoptotic (%) (Fibroblast; [4]): 43% and 41%
Population Fragmented Nuclei (%) (Fibroblast; [4]): 16% and 14%
Population Healthy Nuclei (%) (Fibroblast; [4]): 54% and 72%
Population Hoechst High Intensity Objects (%) (Fibroblast; [4]): 0%
Population Membrane Permeable-Phenotype (%) (Fibroblast; [4]): 9% and 6%
Population Mitochondria Different-Phenotype (%) (Fibroblast; [4]): 3% and 1%
Population Mitotic Cells (%) (Fibroblast; [4]): 56% and 58%
Population Normal (%) (Fibroblast; [4]): 100%
Population Pyknosed Nuclei (%) (Fibroblast; [4]): 28% and 13%
Population Tubulin-Different-Phenotype (%) (Fibroblast; [4]): 19% and 11%
Total Cell Count (Fibroblast; [4]): 152 and 183
Population Apoptotic (%) (Fibroblast; [5]): 59% and 61%
Population Fragmented Nuclei (%) (Fibroblast; [5]): 15% and 14%
Population Healthy Nuclei (%) (Fibroblast; [5]): 55% and 62%
Population Hoechst High Intensity Objects (%) (Fibroblast; [5]): 2% and 0%
Population Membrane Permeable-Phenotype (%) (Fibroblast; [5]): 17% and 10%
Population Mitochondria Different-Phenotype (%) (Fibroblast; [5]): 2%
Population Mitotic Cells (%) (Fibroblast; [5]): 40% and 38%
Population Normal (%) (Fibroblast; [5]): 97% and 100%
Population Pyknosed Nuclei (%) (Fibroblast; [5]): 29% and 23%
Population Tubulin-Different-Phenotype (%) (Fibroblast; [5]): 17% and 13%
Total Cell Count (Fibroblast; [5]): 128 and 187
Population Apoptotic (%) (Fibroblast; [6]): 94% and 87%
Population Fragmented Nuclei (%) (Fibroblast; [6]): 18%
Population Healthy Nuclei (%) (Fibroblast; [6]): 26% and 35%
Population Hoechst High Intensity Objects (%) (Fibroblast; [6]): 0%
Population Mitochondria Different-Phenotype (%) (Fibroblast; [6]): 0%
Population Mitotic Cells (%) (Fibroblast; [6]): 5% and 12%
Population Normal (%) (Fibroblast; [6]): 100%
Population Pyknosed Nuclei (%) (Fibroblast; [6]): 54% and 46%
Population Tubulin-Different-Phenotype (%) (Fibroblast; [6]): 37% and 16%
Total Cell Count (Fibroblast; [6]): 131 and 170
Population Apoptotic (%) (HEK-293T; [1]): 65% and 53%
Population Fragmented Nuclei (%) (HEK-293T; [1]): 4% and 5%
Population Healthy Nuclei (%) (HEK-293T; [1]): 77% and 80%
Population Hoechst High Intensity Objects (%) (HEK-293T; [1]): 16% and 8%
Population Membrane Permeable-Phenotype (%) (HEK-293T; [1]): 5% and 2%
Population Mitochondria Different-Phenotype (%) (HEK-293T; [1]): 17% and 11%
Population Mitotic Cells (%) (HEK-293T; [1]): 34% and 46%
Population Normal (%) (HEK-293T; [1]): 84% and 91%
Population Pyknosed Nuclei (%) (HEK-293T; [1]): 18% and 14%
Population Tubulin-Different-Phenotype (%) (HEK-293T; [1]): 41% and 37%
Total Cell Count (HEK-293T; [1]): 450 and 596
Population Apoptotic (%) (HEK-293T; [2]): 29% and 35%
Population Fragmented Nuclei (%) (HEK-293T; [2]): 1%
Population Healthy Nuclei (%) (HEK-293T; [2]): 81% and 86%
Population Hoechst High Intensity Objects (%) (HEK-293T; [2]): 4% and 5%
Population Membrane Permeable-Phenotype (%) (HEK-293T; [2]): 1% and 2%
Population Mitochondria Different-Phenotype (%) (HEK-293T; [2]): 17% and 12%
Population Mitotic Cells (%) (HEK-293T; [2]): 70% and 64%
Population Normal (%) (HEK-293T; [2]): 95% and 94%
Population Pyknosed Nuclei (%) (HEK-293T; [2]): 16% and 11%
Population Tubulin-Different-Phenotype (%) (HEK-293T; [2]): 40% and 36%
Total Cell Count (HEK-293T; [2]): 676 and 839
Population Apoptotic (%) (HEK-293T; [3]): 72% and 39%
Population Fragmented Nuclei (%) (HEK-293T; [3]): 7% and 10%
Population Healthy Nuclei (%) (HEK-293T; [3]): 78% and 79%
Population Hoechst High Intensity Objects (%) (HEK-293T; [3]): 10% and 7%
Population Membrane Permeable-Phenotype (%) (HEK-293T; [3]): 2%
Population Mitochondria Different-Phenotype (%) (HEK-293T; [3]): 6% and 1%
Population Mitotic Cells (%) (HEK-293T; [3]): 27% and 60%
Population Normal (%) (HEK-293T; [3]): 89% and 92%
Population Pyknosed Nuclei (%) (HEK-293T; [3]): 14% and 10%
Population Tubulin-Different-Phenotype (%) (HEK-293T; [3]): 24% and 13%
Total Cell Count (HEK-293T; [3]): 675 and 1010
Population Apoptotic (%) (HEK-293T; [4]): 21% and 17%
Population Fragmented Nuclei (%) (HEK-293T; [4]): 2%
Population Healthy Nuclei (%) (HEK-293T; [4]): 85% and 81%
Population Hoechst High Intensity Objects (%) (HEK-293T; [4]): 3%
Population Membrane Permeable-Phenotype (%) (HEK-293T; [4]): 2%
Population Mitochondria Different-Phenotype (%) (HEK-293T; [4]): 4% and 3%
Population Mitotic Cells (%) (HEK-293T; [4]): 78% and 82%
Population Normal (%) (HEK-293T; [4]): 96%
Population Pyknosed Nuclei (%) (HEK-293T; [4]): 12% and 15%
Population Tubulin-Different-Phenotype (%) (HEK-293T; [4]): 16% and 18%
Total Cell Count (HEK-293T; [4]): 1151 and 1278
Population Apoptotic (%) (HEK-293T; [5]): 36% and 15%
Population Fragmented Nuclei (%) (HEK-293T; [5]): 12% and 15%
Population Healthy Nuclei (%) (HEK-293T; [5]): 81% and 80%
Population Hoechst High Intensity Objects (%) (HEK-293T; [5]): 10% and 8%
Population Membrane Permeable-Phenotype (%) (HEK-293T; [5]): 2% and 3%
Population Mitochondria Different-Phenotype (%) (HEK-293T; [5]): 1% and 0%
Population Mitotic Cells (%) (HEK-293T; [5]): 63% and 84%
Population Normal (%) (HEK-293T; [5]): 89% and 91%
Population Pyknosed Nuclei (%) (HEK-293T; [5]): 5% and 4%
Population Tubulin-Different-Phenotype (%) (HEK-293T; [5]): 4% and 5%
Total Cell Count (HEK-293T; [5]): 1439 and 2070
Population Apoptotic (%) (HEK-293T; [6]): 19% and 27%
Population Fragmented Nuclei (%) (HEK-293T; [6]): 4%
Population Healthy Nuclei (%) (HEK-293T; [6]): 79% and 76%
Population Hoechst High Intensity Objects (%) (HEK-293T; [6]): 3%
Population Membrane Permeable-Phenotype (%) (HEK-293T; [6]): 4%
Population Mitochondria Different-Phenotype (%) (HEK-293T; [6]): 3%
Population Mitotic Cells (%) (HEK-293T; [6]): 80% and 72%
Population Normal (%) (HEK-293T; [6]): 96%
Population Pyknosed Nuclei (%) (HEK-293T; [6]): 16% and 18%
Population Tubulin-Different-Phenotype (%) (HEK-293T; [6]): 16% and 24%
Total Cell Count (HEK-293T; [6]): 1576 and 1527
Population Apoptotic (%) (U2OS; [1]): 40% and 66%
Population Healthy Nuclei (%) (U2OS; [1]): 64% and 87%
Population Hoechst High Intensity Objects (%) (U2OS; [1]): 0%
Population Membrane Permeable-Phenotype (%) (U2OS; [1]): 0% and 1%
Population Mitochondria Different-Phenotype (%) (U2OS; [1]): 0%
Population Mitotic Cells (%) (U2OS; [1]): 60% and 33%
Population Normal (%) (U2OS; [1]): 100%
Population Pyknosed Nuclei (%) (U2OS; [1]): 10% and 7%
Population Tubulin-Different-Phenotype (%) (U2OS; [1]): 100% and 96%
Population Apoptotic (%) (U2OS; [2]): 66% and 52%
Population Healthy Nuclei (%) (U2OS; [2]): 59% and 84%
Population Hoechst High Intensity Objects (%) (U2OS; [2]): 0%
Population Membrane Permeable-Phenotype (%) (U2OS; [2]): 0% and 1%
Population Mitochondria Different-Phenotype (%) (U2OS; [2]): 0% and 1%
Population Mitotic Cells (%) (U2OS; [2]): 33% and 47%
Population Normal (%) (U2OS; [2]): 100% and 99%
Population Pyknosed Nuclei (%) (U2OS; [2]): 11% and 10%
Population Tubulin-Different-Phenotype (%) (U2OS; [2]): 56% and 81%
Population Apoptotic (%) (U2OS; [3]): 50% and 53%
Population Healthy Nuclei (%) (U2OS; [3]): 62% and 87%
Population Hoechst High Intensity Objects (%) (U2OS; [3]): 0%
Population Membrane Permeable-Phenotype (%) (U2OS; [3]): 0% and 2%
Population Mitochondria Different-Phenotype (%) (U2OS; [3]): 2% and 0%
Population Mitotic Cells (%) (U2OS; [3]): 50% and 46%
Population Normal (%) (U2OS; [3]): 100%
Population Pyknosed Nuclei (%) (U2OS; [3]): 10% and 8%
Population Tubulin-Different-Phenotype (%) (U2OS; [3]): 100% and 95%
Population Apoptotic (%) (U2OS; [4]): 75% and 45%
Population Healthy Nuclei (%) (U2OS; [4]): 55% and 78%
Population Hoechst High Intensity Objects (%) (U2OS; [4]): 1% and 0%
Population Membrane Permeable-Phenotype (%) (U2OS; [4]): 2%
Population Mitochondria Different-Phenotype (%) (U2OS; [4]): 0%
Population Mitotic Cells (%) (U2OS; [4]): 25% and 54%
Population Normal (%) (U2OS; [4]): 98% and 100%
Population Pyknosed Nuclei (%) (U2OS; [4]): 11% and 13%
Population Tubulin-Different-Phenotype (%) (U2OS; [4]): 68% and 77%
Population Apoptotic (%) (U2OS; [5]): 56% and 75%
Population Healthy Nuclei (%) (U2OS; [5]): 58% and 89%
Population Hoechst High Intensity Objects (%) (U2OS; [5]): 0%
Population Membrane Permeable-Phenotype (%) (U2OS; [5]): 0% and 1%
Population Mitochondria Different-Phenotype (%) (U2OS; [5]): 0%
Population Mitotic Cells (%) (U2OS; [5]): 43% and 25%
Population Normal (%) (U2OS; [5]): 100% and 99%
Population Pyknosed Nuclei (%) (U2OS; [5]): 20% and 7%
Population Tubulin-Different-Phenotype (%) (U2OS; [5]): 100% and 97%
Population Apoptotic (%) (U2OS; [6]): 75% and 67%
Population Healthy Nuclei (%) (U2OS; [6]): 21% and 58%
Population Hoechst High Intensity Objects (%) (U2OS; [6]): 1% and 0%
Population Membrane Permeable-Phenotype (%) (U2OS; [6]): 5% and 10%
Population Mitochondria Different-Phenotype (%) (U2OS; [6]): 5% and 2%
Population Mitotic Cells (%) (U2OS; [6]): 24% and 32%
Population Normal (%) (U2OS; [6]): 98% and 99%
Population Pyknosed Nuclei (%) (U2OS; [6]): 34% and 28%
Population Tubulin-Different-Phenotype (%) (U2OS; [6]): 61% and 74%
